The source of these data is ChEMBL document CHEMBL3745614, “Potent and selective N-(4-sulfamoylphenyl)thiourea-based GPR55 agonists” (Eur J Med Chem, 2016).

The structures appear in SMILES notation.

The target in test [1] is T1, Monoglyceride lipase (Homo sapiens) (UniProt Q99685).
T1 sequence (whole entry): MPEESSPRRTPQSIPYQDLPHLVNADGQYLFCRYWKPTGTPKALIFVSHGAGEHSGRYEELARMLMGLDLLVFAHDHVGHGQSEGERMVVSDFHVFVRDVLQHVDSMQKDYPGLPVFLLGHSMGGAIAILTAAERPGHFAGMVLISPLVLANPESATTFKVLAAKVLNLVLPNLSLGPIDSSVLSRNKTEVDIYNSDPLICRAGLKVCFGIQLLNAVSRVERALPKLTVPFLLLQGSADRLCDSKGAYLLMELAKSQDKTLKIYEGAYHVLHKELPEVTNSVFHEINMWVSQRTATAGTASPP
The test is described as follows: Inhibition of human MGL expressed in […] cells using 2AG as substrate assessed as residual activity at 10 uM preincubated for 10 mins followed by substrate addition measured after 10 mins by HPLC analysis. It is filed as cell-based. The method in brief:
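Lysates of HEK cells overexpressing hMGL, 2.5 μg protein per incubation, substrate at 50 μM. Compounds tested at 10 μM.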

Test [2] has as its target Cannabinoid receptor 2 (Homo sapiens) (UniProt P34972). The test is described as follows: Antagonist activity at human CBR2 assessed as [35S]GTPgammaS binding at 10 uM by […] assay relative to control. The format is functional. More on the design: scale not given: the % may be the effect or the level left.
In test [3] the target is T2, G-protein coupled receptor 55 (Homo sapiens, UniProt Q9Y2T6). The test can be described thus: Agonist activity at human GPR55 expressed in CHOK1 cells at 10 uM by pathHunter beta-arrestin assay relative to control. The format is cell-based. The settings on record: CHO-K1. The method in brief:
(§1)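 PathHunter eXpress GPR55 CHO-K1 β-arrestin kit run per the kit protocol, compounds screened at 10 μM. Luminescence read and expressed as percentage of the signal from bovine liver LPI at 1 μM. Mean with range of two experiments, each done in duplicate.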

Test [4] deals with T3, Fatty-acid amide hydrolase 1 (Homo sapiens) (UniProt O00519).
T3 sequence (whole entry): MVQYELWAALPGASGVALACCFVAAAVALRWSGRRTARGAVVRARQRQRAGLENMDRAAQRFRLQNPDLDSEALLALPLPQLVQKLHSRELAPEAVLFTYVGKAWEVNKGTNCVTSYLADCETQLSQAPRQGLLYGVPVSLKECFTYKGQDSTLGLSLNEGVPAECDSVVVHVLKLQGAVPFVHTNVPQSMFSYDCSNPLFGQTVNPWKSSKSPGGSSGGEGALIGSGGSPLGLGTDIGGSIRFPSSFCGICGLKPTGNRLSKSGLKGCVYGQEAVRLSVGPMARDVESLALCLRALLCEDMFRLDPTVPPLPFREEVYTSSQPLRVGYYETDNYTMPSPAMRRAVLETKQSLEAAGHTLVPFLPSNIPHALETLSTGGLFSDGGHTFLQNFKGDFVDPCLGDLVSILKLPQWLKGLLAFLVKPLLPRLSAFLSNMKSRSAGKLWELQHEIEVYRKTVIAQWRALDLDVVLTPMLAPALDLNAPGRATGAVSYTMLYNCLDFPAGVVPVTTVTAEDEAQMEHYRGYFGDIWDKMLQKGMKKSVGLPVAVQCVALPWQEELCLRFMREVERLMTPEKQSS
The test is described as follows: Inhibition of human FAAH expressed in African green monkey COS-7 cell membranes using [3H]-AEA as substrate assessed as residual activity at 10 uM preincubated for 10 mins followed by substrate addition measured after 10 mins by liquid scintillation counting analysis relative to control. The method in brief: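 Membranes of COS-7 cells overexpressing hFAAH, 1 μg protein per incubation. Substrate 20 μM AEA including 10 nM [3H]AEA (60 Ci/mmol). Compounds tested at 10 μM.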

For test [5], the target named is Cannabinoid receptor 1 (Homo sapiens) (UniProt P21554). The test is described as follows: Agonist activity at CBR1 (unknown origin) assessed as [35S]GTPgammaS binding at 10 uM by […] assay relative to control. The format is functional.
The target of test [6] is T4, Lysophosphatidylserine lipase ABHD12 (Homo sapiens) (UniProt Q8N2K0).
T4 sequence (whole entry): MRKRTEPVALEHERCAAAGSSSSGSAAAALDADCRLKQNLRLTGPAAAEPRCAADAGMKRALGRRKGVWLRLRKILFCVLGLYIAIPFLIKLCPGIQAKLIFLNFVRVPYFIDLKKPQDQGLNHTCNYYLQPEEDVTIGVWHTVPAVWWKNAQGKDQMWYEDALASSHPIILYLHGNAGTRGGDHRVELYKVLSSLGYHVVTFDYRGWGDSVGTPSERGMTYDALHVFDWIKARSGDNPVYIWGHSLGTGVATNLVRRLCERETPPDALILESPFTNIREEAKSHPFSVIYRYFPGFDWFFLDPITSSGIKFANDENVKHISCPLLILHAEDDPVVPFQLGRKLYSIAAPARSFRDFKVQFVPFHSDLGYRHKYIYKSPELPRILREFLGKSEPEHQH
The test can be described thus: Inhibition of human ABHD12 expressed in […] cells using 2-AG as substrate assessed as glycerol liberation at 10 uM preincubated for 30 mins followed by 2-AG addition measured for 90 mins by fluorescent glycerol assay relative to control. The format is cell-based. More on the design: scale not given: the % may be the effect or the level left. The method in brief: (§2)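 Lysates of HEK293 cells transiently overexpressing hABHD6 or hABHD12, 0.3 μg protein/well. Pretreated 30 min with DMSO or compound, then 2-AG added (12.5 μM final). Glycerol release coupled enzymatically to H2O2-dependent resorufin formation; fluorescence (ex 530/em 590 nm) followed kinetically for 90 min.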

Test [7] concerns the target T2, G-protein coupled receptor 55. The test is described as follows: Agonist activity at human GPR55 expressed in CHOK1 cells at 10 uM by pathHunter beta-arrestin assay relative to LPI. To be noted: CHO-K1. It is filed as cell-based. The method in brief: as §1
The target of test [8] is T5, Monoacylglycerol lipase ABHD6 (Homo sapiens) (UniProt Q9BV23).
T5 sequence (whole entry): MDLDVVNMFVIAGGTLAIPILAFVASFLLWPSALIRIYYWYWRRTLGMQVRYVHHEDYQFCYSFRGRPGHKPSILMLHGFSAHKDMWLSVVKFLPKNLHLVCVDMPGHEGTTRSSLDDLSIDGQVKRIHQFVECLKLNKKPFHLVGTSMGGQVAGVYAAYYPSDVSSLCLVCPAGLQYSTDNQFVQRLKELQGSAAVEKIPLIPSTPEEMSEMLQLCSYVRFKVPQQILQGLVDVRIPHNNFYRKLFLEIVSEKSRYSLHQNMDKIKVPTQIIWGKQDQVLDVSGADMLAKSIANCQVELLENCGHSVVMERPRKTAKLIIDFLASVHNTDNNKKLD
The test is described as follows: Inhibition of human ABHD6 expressed in […] cells using 2-AG as substrate assessed as glycerol liberation at 10 uM preincubated for 30 mins followed by 2-AG addition measured for 90 mins by fluorescent glycerol assay relative to control. It is filed as cell-based. Details: scale not given: the % may be the effect or the level left. The method in brief: as §2

Test [9] concerns the target Cannabinoid receptor 2 (Homo sapiens) (UniProt P34972). The test is described as follows: Agonist activity at CBR2 (unknown origin) assessed as [35S]GTPgammaS binding at 10 uM by […] assay relative to control. It is filed as functional.
The target in test [10] is Cannabinoid receptor 1 (Homo sapiens) (UniProt P21554). The test can be described thus: Antagonist activity at human CBR1 assessed as [35S]GTPgammaS binding at 10 uM by radiometric assay relative to control. Details: scale not given: the % may be the effect or the level left.
Test [11] concerns the target T5, Monoacylglycerol lipase ABHD6 (Homo sapiens). The test is described as follows: Inhibition of human ABHD6 expressed in […] cells using 2-AG as substrate assessed as glycerol liberation at 1 uM preincubated for 30 mins followed by 2-AG addition measured for 90 mins by fluorescent glycerol assay relative to control. It is filed as cell-based. More on the design: scale not given: the % may be the effect or the level left. The method in brief: as §2

Chain of Cannabinoid receptor 2 (Homo sapiens) (P34972 whole entry): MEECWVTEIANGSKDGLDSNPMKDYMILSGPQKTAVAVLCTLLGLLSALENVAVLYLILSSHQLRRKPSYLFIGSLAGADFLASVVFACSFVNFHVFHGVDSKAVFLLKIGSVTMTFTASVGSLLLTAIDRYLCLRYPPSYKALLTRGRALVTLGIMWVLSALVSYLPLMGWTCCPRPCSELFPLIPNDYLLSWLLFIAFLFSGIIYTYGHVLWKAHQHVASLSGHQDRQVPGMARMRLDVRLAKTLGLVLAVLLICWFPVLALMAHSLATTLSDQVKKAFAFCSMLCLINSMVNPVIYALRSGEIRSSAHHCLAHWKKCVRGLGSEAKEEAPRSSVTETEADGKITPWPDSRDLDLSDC
Chain of Cannabinoid receptor 1 (Homo sapiens) (P21554 whole entry): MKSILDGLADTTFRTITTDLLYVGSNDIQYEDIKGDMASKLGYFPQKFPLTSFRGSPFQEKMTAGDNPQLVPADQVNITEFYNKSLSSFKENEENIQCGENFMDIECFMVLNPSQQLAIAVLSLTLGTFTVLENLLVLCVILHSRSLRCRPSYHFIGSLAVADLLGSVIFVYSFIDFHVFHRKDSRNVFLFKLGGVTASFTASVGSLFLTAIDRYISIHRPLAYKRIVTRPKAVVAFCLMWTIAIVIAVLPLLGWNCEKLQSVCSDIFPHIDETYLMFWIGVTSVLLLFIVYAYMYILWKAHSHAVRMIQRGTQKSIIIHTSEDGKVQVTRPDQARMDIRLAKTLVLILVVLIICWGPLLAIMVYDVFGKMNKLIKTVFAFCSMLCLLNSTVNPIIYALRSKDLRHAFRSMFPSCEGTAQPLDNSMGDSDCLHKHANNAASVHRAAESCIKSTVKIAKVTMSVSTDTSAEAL
T2 sequence (Q9Y2T6 whole entry): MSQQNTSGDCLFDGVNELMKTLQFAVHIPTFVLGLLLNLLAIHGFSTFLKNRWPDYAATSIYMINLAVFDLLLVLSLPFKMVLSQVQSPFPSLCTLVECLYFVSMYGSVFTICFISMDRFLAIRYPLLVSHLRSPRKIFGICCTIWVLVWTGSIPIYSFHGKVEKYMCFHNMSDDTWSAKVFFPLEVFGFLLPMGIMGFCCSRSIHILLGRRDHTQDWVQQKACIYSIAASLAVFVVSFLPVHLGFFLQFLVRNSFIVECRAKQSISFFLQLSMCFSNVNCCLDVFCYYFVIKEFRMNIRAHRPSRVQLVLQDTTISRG

For `CCCCc1ccc(NS(=O)(=O)c2ccc(NC(=S)NC(=O)c3ccc(-c4ccccc4)cc3)cc2)cc1`, the Activity in test [1] came to 104%; in test [2] it was 100%; in test [3] it was 134%; in test [4], 95%; in test [5], 96%; in test [6], 83%. Further, the Activity came to 91% in [7], 97% in test [8], 90% in test [9] and 78% in [10].
Take `C=CCN(CC=C)S(=O)(=O)c1ccc(NC(=S)NC(=O)c2ccc(-c3ccccc3)cc2)cc1`: the Activity was 96% in test [1]; 105% in test [2]; 176% in test [3]; 92% in [4]; 95% in test [5]; 72% in test [6]. The Activity in [8] came to 74%; in test [9] it was 100%; in test [10], 80%.
Consider `NS(=O)(=O)c1ccc(NC(=S)NC(=O)c2ccc(-c3ccccc3)cc2)cc1`, for which the Activity stood at 94% in test [1]; 89% in test [2]; 150% in test [3]; 34% in [4]; 147% in [5]; 84% in test [6]. In addition, the Activity in test [8] amounted to 85%; in test [9], 95%; in test [10] it was 119%.
In the case of `O=C(NC(=S)Nc1ccc(S(=O)(=O)Nc2ccc(Cl)cc2)cc1)c1ccc(-c2ccccc2)cc1`, the Activity in test [1] is 105%; in test [2], 101%; in [3] it was 231%; in test [4], 89%; in test [5], 93%; in test [6], 82%. Also, the Activity in [7] amounted to 158%; in test [8], 93%; in test [9] it was 94%; in test [10], 84%.
Consider `COc1ccc(C(=O)NC(=S)Nc2ccc(S(=O)(=O)NC(C)C)cc2)cc1`, for which the Activity is 93% in test [1]; 92% in [2]; 91% in test [3]; 102% in test [11]; 103% in test [4]; 93% in [5]. Also, the Activity in test [6] turned out to be 78%; in [7] it was 62%; in test [8], 66%; in test [9], 90%; in [10], 95%.
With `Cc1ccc(C(=O)NC(=S)Nc2ccc(S(=O)(=O)NC(C)C)cc2)c(Br)c1`, the Activity in test [1] came out at 89%; in [2] it was 100%; in [3] it was 105%; in test [11], 106%; in test [4], 97%; in test [5], 103%. For the same compound, the Activity in test [6] came out at 74%; in test [7], 70%; in test [8], 59%; in test [9], 88%; in [10], 88%.
On to `CC(=O)NS(=O)(=O)c1ccc(NC(=S)NC(=O)c2cccc3ccccc23)cc1`, for which the Activity in [1] was 98%; in test [2], 97%; in [3], 99%; in test [4], 107%; in test [5], 96%; in test [6] it was 82%. The Activity in test [7] is 66%; in test [8], 88%; in test [9] it was 94%; in [10], 101%.
As to `CC(=O)NS(=O)(=O)c1ccc(NC(=S)NC(=O)c2ccc(C(C)C)cc2)cc1`, the Activity in test [1] was found to be 99%; in test [2] it was 92%; in test [3] it was 99%; in test [4], 103%; in test [5], 100%; in [6], 88%. Besides, the Activity was 67% in test [7], 81% in [8], 96% in test [9] and 98% in [10].
